From ChEMBL document CHEMBL1629657, “In vitro antimicrobial activity of a new cephalosporin, ceftaroline, and determination of quality control ranges for MIC testing” (2009)
Converted amounts (≈) assume the structure as drawn.

Assays:
Type in all cases: functional
Providencia rettgeri = assay: Antimicrobial activity against Proteus rettgeri by broth microdilution method
How it was run: (§1)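 Clinical isolates were tested by CLSI broth microdilution in unsupplemented cation-adjusted Mueller-Hinton broth. The read-out was the MIC, reported as MIC90 (μg/ml) per species or phenotypic group. Ceftriaxone, levofloxacin and imipenem were run in parallel as comparators.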

Corynebacterium jeikeium = assay: Antimicrobial activity against Corynebacterium jeikeium by broth microdilution method; how it was run: as §1
Enterococcus faecalis [1] = assay: Antimicrobial activity against vancomycin-susceptible Enterococcus faecalis by broth microdilution method; how it was run: as §1
Enterococcus faecalis [2] = assay: Antimicrobial activity against Enterococcus faecalis by broth microdilution method; how it was run: as §1
Salmonella sp. = assay: Antimicrobial activity against Salmonella spp. by broth microdilution method; how it was run: as §1
Streptococcus pneumoniae [3] = assay: Antimicrobial activity against penicillin-susceptible Streptococcus pneumoniae by broth microdilution method
How it was run: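 Streptococcal isolates were tested by CLSI broth microdilution in cation-adjusted Mueller-Hinton broth supplemented with 3% lysed horse blood. The read-out was the MIC, with MIC90 (μg/ml) reported per group. Ceftriaxone, levofloxacin and imipenem served as comparators.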

Streptococcus pneumoniae [4] = assay: Antimicrobial activity against penicillin-resistant Streptococcus pneumoniae by broth microdilution method
How it was run: (§2)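 CLSI broth microdilution in cation-adjusted Mueller-Hinton broth with 3% lysed horse blood, against streptococcal clinical isolates of the stated phenotype. Ceftaroline was compared with ceftriaxone, levofloxacin and imipenem. Activity was expressed as MICs (MIC90 in μg/ml).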

Serratia marcescens = assay: Antimicrobial activity against Serratia marcescens by broth microdilution method; how it was run: as §1
Klebsiella pneumoniae [5] = assay: Antimicrobial activity against ESBL-negative Klebsiella pneumoniae by broth microdilution method; how it was run: as §1
Pseudomonas aeruginosa = assay: Antimicrobial activity against multidrug resistant Pseudomonas aeruginosa by broth microdilution method
How it was run: (§3)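 Isolates of the stated resistance phenotype were tested by CLSI broth microdilution in unsupplemented cation-adjusted Mueller-Hinton broth. Ceftaroline was compared with ceftriaxone, levofloxacin and imipenem. Activity was expressed as MICs (MIC90 in μg/ml).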

Shigella sp. = assay: Antimicrobial activity against Shigella spp. by broth microdilution method; how it was run: as §1
Streptococcus pyogenes = assay: Antimicrobial activity against macrolide-resistant Streptococcus pyogenes by broth microdilution method; how it was run: as §2
Enterococcus faecium = assay: Antimicrobial activity against Enterococcus faecium by broth microdilution method; how it was run: as §1
Staphylococcus [6] = assay: Antimicrobial activity against methicillin-susceptible coagulase-negative Staphylococcus by broth microdilution method; how it was run: as §1
Staphylococcus aureus = assay: Antimicrobial activity against methicillin-susceptible Staphylococcus aureus by broth microdilution method; how it was run: as §1
Staphylococcus [7] = assay: Antimicrobial activity against methicillin-resistant coagulase-negative Staphylococcus by broth microdilution method; how it was run: as §3
Proteus vulgaris = assay: Antimicrobial activity against Proteus vulgaris by broth microdilution method; how it was run: as §1
Klebsiella pneumoniae [8] = assay: Antimicrobial activity against ESBL-positive Klebsiella pneumoniae by broth microdilution method; how it was run: as §1
Haemophilus influenzae = assay: Antimicrobial activity against beta-lactamase-positive Haemophilus influenzae by broth microdilution method
How it was run: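 H. influenzae isolates were tested by CLSI broth microdilution using Haemophilus test medium. The MIC was read and MIC90 (μg/ml) reported for the group. Ceftriaxone, levofloxacin and imipenem served as comparators.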

Burkholderia cepacia = assay: Antimicrobial activity against Burkholderia cepacia by broth microdilution method; how it was run: as §1

## C[C@@H](O)[C@H]1C(=O)N2C(C(=O)O)=C(SCCNC=N)C[C@H]12 [IMIPENEM ANHYDROUS]
Providencia rettgeri
  MIC50: 2 µg/mL (≈ 6.68 µM)
  MIC90: 4 µg/mL (≈ 13.4 µM)
Corynebacterium jeikeium
  MIC50: > 32 µg/mL
  MIC90: > 32 µg/mL
Enterococcus faecalis [1]
  MIC50: 1 µg/mL (≈ 3.34 µM)
  MIC90: 2 µg/mL (≈ 6.68 µM)
Enterococcus faecalis [2]
  MIC50: 1 µg/mL (≈ 3.34 µM)
  MIC90: 2 µg/mL (≈ 6.68 µM)
Salmonella sp.
  MIC50: 0.25 µg/mL (≈ 0.835 µM)
  MIC90: 0.25 µg/mL (≈ 0.835 µM)
Streptococcus pneumoniae [3]
  MIC: 0.015 µg/mL (≈ 0.0501 µM)
  MIC50: 0.015 µg/mL (≈ 0.0501 µM)
  MIC90: 0.015 µg/mL (≈ 0.0501 µM)
Streptococcus pneumoniae [4]
  MIC50: 0.5 µg/mL (≈ 1.67 µM)
  MIC90: 1 µg/mL (≈ 3.34 µM)
Serratia marcescens
  MIC50: 0.5 µg/mL (≈ 1.67 µM)
  MIC90: 1 µg/mL (≈ 3.34 µM)
Klebsiella pneumoniae [5]
  MIC50: 0.25 µg/mL (≈ 0.835 µM)
  MIC90: 0.5 µg/mL (≈ 1.67 µM)
Pseudomonas aeruginosa
  MIC50: 8 µg/mL (≈ 26.7 µM)
  MIC90: 16 µg/mL (≈ 53.4 µM)
Shigella sp.
  MIC: 0.12 µg/mL (≈ 0.401 µM)
  MIC50: 0.12 µg/mL (≈ 0.401 µM)
  MIC90: 0.25 µg/mL (≈ 0.835 µM)
Streptococcus pyogenes
  MIC: 0.015 µg/mL (≈ 0.0501 µM)
  MIC50: 0.015 µg/mL (≈ 0.0501 µM)
  MIC90: 0.015 µg/mL (≈ 0.0501 µM)
Enterococcus faecium
  MIC50: > 32 µg/mL
  MIC90: > 32 µg/mL
Staphylococcus [6]
  MIC: 0.015 µg/mL (≈ 0.0501 µM)
  MIC50: 0.015 µg/mL (≈ 0.0501 µM)
  MIC90: 0.03 µg/mL (≈ 0.1 µM)
Staphylococcus aureus
  MIC: 0.015 µg/mL (≈ 0.0501 µM)
  MIC50: 0.015 µg/mL (≈ 0.0501 µM)
  MIC90: 0.03 µg/mL (≈ 0.1 µM)
Staphylococcus [7]
  MIC50: 0.25 µg/mL (≈ 0.835 µM)
  MIC90: 32 µg/mL (≈ 107 µM)
Proteus vulgaris
  MIC50: 2 µg/mL (≈ 6.68 µM)
  MIC90: 4 µg/mL (≈ 13.4 µM)
Klebsiella pneumoniae [8]
  MIC50: 0.12 µg/mL (≈ 0.401 µM)
  MIC90: 0.25 µg/mL (≈ 0.835 µM)
Haemophilus influenzae
  MIC50: 0.25 µg/mL (≈ 0.835 µM)
  MIC90: 0.5 µg/mL (≈ 1.67 µM)
Burkholderia cepacia
  MIC50: 8 µg/mL (≈ 26.7 µM)
  MIC90: 32 µg/mL (≈ 107 µM)
